Experimental data taken from ChEMBL document CHEMBL1124104, “(Acyloxy)benzophenones and (acyloxy)-4-pyrones. A new class of inhibitors of human neutrophil elastase” (J Med Chem, 1988).
Values belong to the molecule of their own block, whether it stands above or below them.

Tests used:
[1] = biological target: T1, Neutrophil elastase (Homo sapiens) (UniProt P08246); assay: Inhibitory activity against [14C]elastin hydrolysis at 3 uM concentration and 1h.
T1 sequence (whole entry): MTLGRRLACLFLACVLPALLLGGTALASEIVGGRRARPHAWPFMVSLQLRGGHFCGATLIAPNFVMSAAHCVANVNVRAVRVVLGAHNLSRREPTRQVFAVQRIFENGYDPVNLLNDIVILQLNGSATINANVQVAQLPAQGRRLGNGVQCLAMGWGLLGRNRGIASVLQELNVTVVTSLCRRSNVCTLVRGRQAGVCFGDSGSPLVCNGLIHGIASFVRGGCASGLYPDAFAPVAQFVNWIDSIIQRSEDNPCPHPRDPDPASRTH
Summary of the method: (§1)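 Elastase digestion of [¹⁴C]elastin, quantitated by radiolabel release (method of Bielefeld et al.). Substrate, inhibitor and elastase were all present for the whole run, and % inhibition was read at 1, 2 and 3 h.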

[2] = biological target: T1, Neutrophil elastase (Homo sapiens); assay: Inhibitory activity against [14C]elastin hydrolysis at 3 uM concentration and 2 hr.; summary of the method: as §1
[3] = biological target: T1, Neutrophil elastase (Homo sapiens); assay: Inhibitory activity against [14C]-Elastin hydrolysis at 3 uM concentration and 3h.; summary of the method: as §1
[4] = biological target: T1, Neutrophil elastase (Homo sapiens); assay: Inhibitory activity against [14C]elastin hydrolysis at 1 uM concentration and 1h.; summary of the method: as §1
[5] = biological target: T1, Neutrophil elastase (Homo sapiens); assay: Inhibitory activity against [14C]elastin hydrolysis at 1 uM concentration and 2 hr.; summary of the method: as §1
[6] = biological target: T1, Neutrophil elastase (Homo sapiens); assay: Inhibitory activity against [14C]elastin hydrolysis at 1 uM concentration and 3h.; summary of the method: as §1
Neutrophil elastase [7] = biological target: T2, Neutrophil elastase (Homo sapiens, UniProt P08246); assay: Inhibitory activity against human leukocyte elastase at 10e-7 M
T2 sequence (P08246 whole entry): T1 sequence (whole entry)

[8] = biological target: T1, Neutrophil elastase (Homo sapiens); assay: Inhibitory activity against [14C]elastin hydrolysis at 2 uM concentration and 1h.; summary of the method: as §1
[9] = biological target: T1, Neutrophil elastase (Homo sapiens); assay: Inhibitory activity against [14C]-Elastin hydrolysis at 2 uM concentration and 2 hr.; summary of the method: as §1
[10] = biological target: T1, Neutrophil elastase (Homo sapiens); assay: Inhibitory activity against [14C]-Elastin hydrolysis at 2 uM concentration and 3h.; summary of the method: as §1
[11] = biological target: T1, Neutrophil elastase (Homo sapiens); assay: (§2) Inhibitory activity against human leukocyte elastase at 10e-4 M
Summary of the method: (§3)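 HLE activity followed as rise in absorbance at 410 nm from nitroanilide release; substrate (methoxysuccinyl)Ala-Ala-Pro-Val nitroanilide at 10⁻⁴ M. Run in 0.2 M Tris, pH 8.0, 30 °C. Inhibitors and substrate dissolved in DMSO, which made up 10% of the final medium. Enzyme titrated to give 0.12 OD unit/min per 10 mm path.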

Neutrophil elastase [12] = biological target: T2, Neutrophil elastase; assay: Inhibitory activity against human leukocyte elastase at 10e-6 M
Neutrophil elastase [13] = biological target: T2, Neutrophil elastase; assay: as §2; summary of the method: as §3
Neutrophil elastase [14] = biological target: T2, Neutrophil elastase; assay: Inhibitory activity against human leukocyte elastase at 10e-5 M; summary of the method: as §3
Neutrophil elastase [15] = biological target: T2, Neutrophil elastase; assay: Inhibitory activity against human leukocyte elastase; No inhibition at 1x10E-2 M; summary of the method: as §3
[16] = biological target: T1, Neutrophil elastase (Homo sapiens); assay: Inhibitory activity against [14C]-Elastin hydrolysis at 0.5 uM concentration and 2 hr.; summary of the method: as §1
[17] = biological target: T1, Neutrophil elastase (Homo sapiens); assay: Inhibitory activity against [14C]elastin hydrolysis at 0.5 uM concentration and 3h.; summary of the method: as §1
Neutrophil elastase [18] = biological target: T2, Neutrophil elastase; assay: Inhibitory activity against human leukocyte elastase at 10e-8 M
[19] = Inhibitory activity against Hog pancreatic elastase IA = Inactive at 10e-5 M; parameters: species or system Sus scrofa
Neutrophil elastase [20] = biological target: T2, Neutrophil elastase; assay: Binding affinity towards human leukocyte elastase at 10e-8 M; summary of the method: as §3
[21] = biological target: T1, Neutrophil elastase (Homo sapiens); assay: Inhibitory activity against [14C]elastin hydrolysis at 0.5 uM concentration and 1h.; summary of the method: as §1
[22] = Inhibitory activity against pancreatic elastase; IA = Inactive at 10e-5 M

- IC50 (Neutrophil elastase [7]): 460 nM
Structure (SMILES): CC(C)(C)C(=O)Oc1ccc(Cc2ccc(OC(=O)C(C)(C)C)cc2)cc1

- IC50 (Neutrophil elastase [12]): 6100 nM
Structure (SMILES): CCCCCCC/C=C/CCCCCCCCC(=O)Oc1coc(COC(=O)CCCCCCC/C=C/CCCCCCCC)cc1=O

- IC50 (Neutrophil elastase [12]): 2700 nM
Structure (SMILES): CC(C)(C)C(=O)Oc1ccc(C(=O)c2ccc(O)cc2)cc1

- IC50 (Neutrophil elastase [12]): 8000 nM
Structure (SMILES): CC(C)(C)C(=O)Oc1ccccc1C(=O)c1ccccc1OC(=O)C(C)(C)C

- IC50 (Neutrophil elastase [7]): 9000 nM
Structure (SMILES): CCCCCCCCCCCCCCCCCCCC(=O)OCc1cc(=O)c(O)co1

- IC50 (Neutrophil elastase [7]): 850 nM
Structure (SMILES): C=C(C)Cc1cc(C(=O)c2ccccc2)ccc1OC(=O)C(C)(C)C

- inhibition [16]: 38%
- inhibition [17]: 21%
- inhibition [4]: 62%
- inhibition [5]: 72%
- inhibition [6]: 59%
- IC50 (Neutrophil elastase [18]): 27 nM
- inhibition [8]: 81%
- inhibition [9]: 85%
- inhibition [10]: 82%
- IC50 [19]: Not Active
- Ki (Neutrophil elastase [20]): 68 nM
- inhibition [21]: 38%
- IC50 [22]: Not Active
Structure (SMILES): CC(C)(C)C(=O)Oc1ccc(C(=O)c2ccc(OC(=O)C(C)(C)C)cc2OC(=O)C(C)(C)C)c(OC(=O)C(C)(C)C)c1

- IC50 (Neutrophil elastase [12]): 1500 nM
Structure (SMILES): CCC(C)CC(=O)Oc1ccc(C(=O)c2ccc(OC(=O)CC(C)CC)cc2OC(=O)CC(C)CC)c(OC(=O)CC(C)CC)c1 (stereo not drawn)

- IC50 (Neutrophil elastase [7]): 1800 nM
Structure (SMILES): CC(C)(C)C(=O)Oc1ccc(S(=O)(=O)c2ccc(O)cc2)cc1

- IC50 (Neutrophil elastase [14]): 20000 nM
Structure (SMILES): O=C(c1ccccc1)c1ccc(OC(=O)C2CCCCC2)cc1

- IC50 (Neutrophil elastase [12]): 5400 nM
Structure (SMILES): CC(C)(C)C(=O)Oc1ccccc1C(=O)OCc1cc(=O)c(OC(=O)C(C)(C)C)co1

- IC50 (Neutrophil elastase [12]): 1500 nM
Structure (SMILES): CC(C)(C)C(=O)Oc1ccc(C(O)c2ccc(OC(=O)C(C)(C)C)cc2)cc1

- IC50 (Neutrophil elastase [7]): 140 nM
Structure (SMILES): CC(C)(C)C(=O)Oc1ccc(C(=O)c2ccc(Cl)cc2)cc1

- IC50 (Neutrophil elastase [7]): 800 nM
Structure (SMILES): CC(C=O)Cc1cc(C(=O)c2ccccc2)ccc1OC(=O)C(C)(C)C (stereo not drawn)

- IC50 (Neutrophil elastase [14]): 43000 nM
Structure (SMILES): CC(C)(C)C(=O)Oc1coc(COC2CCOCC2)cc1=O

- IC50 (Neutrophil elastase [15]): No inhibition
Structure (SMILES): CC1C(=O)Oc2ccc(C(=O)c3ccccc3)cc21 (stereo not drawn)

More lines, now with the values behind:

Structure (SMILES): CC(C)(C)C(=O)Oc1cc(C(=O)OCc2cc(=O)c(OC(=O)C(C)(C)C)co2)cc(OC(=O)C(C)(C)C)c1OC(=O)C(C)(C)C
- inhibition [1]: 71%
- inhibition [2]: 67%
- inhibition [3]: 31%
- inhibition [4]: 39%
- inhibition [5]: 15%
- inhibition [6]: 3%
- IC50 (Neutrophil elastase [7]): 100 nM
- inhibition [8]: 58%
- inhibition [9]: 44%
- inhibition [10]: 5%

Structure (SMILES): O=c1cc(COC2CCOCC2)occ1OC(=O)[C@]12C[C@H]3C[C@H](C[C@H](C3)C1)C2
- inhibition [11]: 33%

Structure (SMILES): CC(C)(C)C(=O)Oc1ccc(Oc2ccc(OC(=O)C(C)(C)C)cc2)cc1
- IC50 (Neutrophil elastase [7]): 450 nM

Structure (SMILES): CCCCCCCCCCCCCCCC(=O)OCc1cc(=O)c(O)co1
- IC50 (Neutrophil elastase [13]): 100000 nM

Structure (SMILES): CC(C)(C)C(=O)OCc1cc(=O)c(OC(=O)C(C)(C)C)co1
- IC50 (Neutrophil elastase [14]): 36000 nM

Structure (SMILES): O=C1CCc2cc(C(=O)c3ccccc3)ccc2O1
- IC50 (Neutrophil elastase [15]): No inhibition

Structure (SMILES): CC1(C)C(=O)Oc2ccc(C(=O)c3ccccc3)cc21
- IC50 (Neutrophil elastase [15]): No inhibition

Structure (SMILES): CC(=O)NC(C)(C)C(=O)Oc1ccc(C(=O)c2ccccc2)cc1
- IC50 (Neutrophil elastase [14]): 19000 nM

Structure (SMILES): CCCCCCCCCCCCCCCC(=O)OCc1cc(=O)c(OC(=O)C(C)(C)C)co1
- IC50 (Neutrophil elastase [7]): 110 nM

Structure (SMILES): CC(C)(C)C(=O)Oc1ccccc1C(=O)c1ccccc1
- IC50 (Neutrophil elastase [7]): 10000 nM

Structure (SMILES): CCCCCCCC/C=C/CCCCCCCC(=O)OCc1cc(=O)c(OC(=O)[C@]23C[C@H]4C[C@H](C[C@H](C4)C2)C3)co1
- IC50 (Neutrophil elastase [14]): 80000 nM
